{"data": "Measurements collected from several papers", "cell line": "MDA-MB-231", "observed": "cell growth or viability", "note": "Protocols differ between the studies behind these lines."}
{"SMILES": "CCc1c(C)c2ccc(OCc3nnc(S)n3N)c(C)c2oc1=O", "technique": "MTT", "tested at": "500 µg/mL", "endpoint": "viability", "value": "2.85%"}
{"SMILES": "Nc1ccccc1NC(=O)c1ccc(CNc2ccc(NC3=C(Cl)C(=O)c4cccnc4C3=O)cc2)cc1", "technique": "MTT", "time": "48 h", "endpoint": "IC50", "value": "1.07 µM"}
{"SMILES": "CC(=NNC(=O)COc1ccc2c(C)c(Cc3ccccc3)c(=O)oc2c1C)c1ccc(Br)cc1", "technique": "MTT", "tested at": "31.25 µg/mL", "endpoint": "viability", "value": "48.2%"}
{"SMILES": "COc1ccc(CNC[C@](O)(COCc2ccc(OC)cc2)[C@@H]2CC[C@@H](C)C[C@H]2OCc2ccc(OC)cc2)cc1", "technique": "MTT", "tested at": "30 µM", "time": "72 h", "endpoint": "inhibition", "value": "98.8%"}
{"SMILES": "O=C(CCc1ccccc1)Nc1cc(-c2ccnc(N3CCC(O)CC3)c2)ccn1", "technique": "MTT", "tested at": "5 µM", "endpoint": "inhibition", "value": "78.9%"}
{"SMILES": "CC(C)CS(=O)(=O)NCc1cccc(-c2ccc3c(NC(=O)CC4CC4)n[nH]c3c2)c1", "technique": "ATP luminescence", "time": "48 h", "endpoint": "IC50", "value": "60 µM"}
{"SMILES": "C=CC(=O)c1cccnc1Nc1cc(C(F)(F)F)ccc1OC", "technique": "SRB", "time": "48 h", "endpoint": "GI50", "value": "10.5 µM"}
{"SMILES": "COc1ccc(CNC[C@@](C)(O)[C@@H]2CC[C@@H](C)C[C@H]2OCc2ccccc2)cc1", "technique": "MTT", "tested at": "10 µM", "time": "72 h", "endpoint": "inhibition", "value": "45.7%"}
{"SMILES": "Cc1cc(NC(=O)C=Cc2ccccc2)cc(-c2ccnc(N3CCC(CO)CC3)c2)c1", "technique": "MTT", "tested at": "5 µM", "endpoint": "inhibition", "value": "59.8%"}
{"SMILES": "C[C@@H]1CC[C@@H]([C@](C)(O)Cn2cnc3ccccc32)[C@H](OCc2ccccc2)C1", "technique": "MTT", "tested at": "30 µM", "time": "72 h", "endpoint": "inhibition", "value": "83.2%"}
{"SMILES": "Cc1cccc(/C=C/C(=O)Nc2cccc(-c3ccnc(N4CCC(CO)CC4)c3)c2)c1", "technique": "MTT", "tested at": "5 µM", "endpoint": "inhibition", "value": "76.4%"}
{"SMILES": "O=C(NO)c1ccc(CNc2ccc(NC3=C(Cl)C(=O)c4cccnc4C3=O)cc2)cc1-c1ccccc1", "technique": "MTT", "time": "48 h", "endpoint": "IC50", "value": "2.5 µM"}
{"SMILES": "O=C(C=Cc1ccccc1)Nc1cccc(-c2ccnc(N3CCOCC3)c2)c1", "technique": "MTT", "tested at": "5 µM", "endpoint": "inhibition", "value": "49%"}
{"SMILES": "C#Cc1nc(C2=C(C)C(O)CC2)cs1 (centres unmarked)", "endpoint": "CC50", "value": "3.2 µM"}
{"SMILES": "C[C@@H]1CC[C@@H]([C@](C)(O)CNCc2cccc(F)c2)[C@H](OCc2ccccc2)C1", "technique": "MTT", "tested at": "30 µM", "time": "72 h", "endpoint": "inhibition", "value": "96.1%"}
{"SMILES": "CCNCCCn1c2c(c3cc(OC)c(OC)cc3c1=O)C(=O)c1cc3c(nc1-2)OCO3", "technique": "MTS", "time": "72 h", "endpoint": "IC50", "value": "0.476 µM"}
{"SMILES": "Cc1cccc(/C=C/C(=O)Nc2cccc(-c3ccnc(N4CCOCC4)c3)c2)c1", "technique": "MTT", "tested at": "5 µM", "endpoint": "inhibition", "value": "32.2%"}
{"SMILES": "Cn1cc(-n2cnc3c(NCc4nc5cc(Cl)c(Cl)cc5[nH]4)nc(N4CCOCC4)nc32)cn1", "time": "5 days", "endpoint": "EC50", "value": "0.0324 µM"}
{"SMILES": "C=CCNC(=S)NNC(=O)COc1ccc2c(C)c(CC)c(=O)oc2c1C", "technique": "MTT", "tested at": "500 µg/mL", "endpoint": "viability", "value": "3%"}
{"SMILES": "O=C(C=Cc1ccc(F)cc1)Nc1cc(-c2ccnc(N3CCC(O)CC3)c2)ccn1", "technique": "MTT", "tested at": "5 µM", "endpoint": "inhibition", "value": "72.3%"}
{"SMILES": "CCc1c(C)c2ccc(OCC(=O)NN=Cc3ccc([N+](=O)[O-])cc3)cc2oc1=O", "technique": "MTT", "tested at": "250 µg/mL", "endpoint": "viability", "value": "17.3%"}
{"SMILES": "O=C(/C=C/c1cccc(F)c1)Nc1cc(-c2ccnc(N3CCC(O)CC3)c2)ccn1", "technique": "MTT", "tested at": "5 µM", "endpoint": "inhibition", "value": "75.8%"}
{"SMILES": "C=CC(=O)c1cccnc1Nc1cccc(C(F)(F)F)c1", "technique": "SRB", "time": "48 h", "endpoint": "GI50", "value": "14.6 µM"}
{"SMILES": "COc1cc([C@@H]2c3cc4c(cc3[C@@H](O[C@@H]3O[C@@H]5CO[C@@H](C)O[C@H]5[C@H](O)[C@H]3O)[C@H]3COC(=O)[C@H]23)OCO4)cc(OC)c1O", "technique": "MTT", "time": "48 h", "endpoint": "IC50", "value": "43.2 µM"}
{"SMILES": "C[C@@H]1CC[C@@H]([C@](O)(CNCc2ccc(F)cc2)COCc2ccc(F)cc2)[C@H](OCc2ccc(F)cc2)C1", "technique": "MTT", "tested at": "30 µM", "time": "72 h", "endpoint": "inhibition", "value": "95%"}
{"SMILES": "COc1cc2c3c(n(CCCNCCO)c(=O)c2cc1OC)-c1nc2c(cc1C3=O)OCO2", "technique": "MTS", "time": "72 h", "endpoint": "IC50", "value": "0.806 µM"}
{"SMILES": "C[C@@H]1CC[C@@H]([C@@](O)(CNCc2cccc3ccccc23)COCc2ccccc2)[C@H](OCc2ccccc2)C1", "technique": "MTT", "tested at": "30 µM", "time": "72 h", "endpoint": "inhibition", "value": "91.2%"}
{"SMILES": "O=C(C=Cc1ccccc1)Nc1cc(-c2ccnc(N3CCC(O)CC3)c2)ccn1", "technique": "MTT", "tested at": "5 µM", "endpoint": "inhibition", "value": "80.3%"}
{"SMILES": "C[C@@H]1CC[C@@H]([C@@](O)(CNCc2ccccc2)COCc2ccc(F)cc2)[C@H](OCc2ccc(F)cc2)C1", "technique": "MTT", "tested at": "10 µM", "time": "72 h", "endpoint": "inhibition", "value": "97.9%"}
{"SMILES": "CCNC(=S)NNC(=O)COc1ccc2c(C)c(CC)c(=O)oc2c1C", "technique": "MTT", "tested at": "500 µg/mL", "endpoint": "viability", "value": "9.96%"}
{"SMILES": "C[C@@H]1CC[C@@H]([C@](C)(O)CNCc2ccccc2)[C@H](OCc2ccccc2)C1", "technique": "MTT", "tested at": "30 µM", "time": "72 h", "endpoint": "inhibition", "value": "78.9%"}
{"SMILES": "Cc1c(Cc2ccccc2)c(=O)oc2c(C)c(OCC(=O)NN=Cc3ccc(Cl)cc3)ccc12", "technique": "MTT", "tested at": "62.5 µg/mL", "endpoint": "viability", "value": "47.1%"}
